STEP inh: blocks human striatal-enriched tyrosine phosphatase. P54829. recombinant STEP, OMFP fluorogenic substrate, fluorescence. inhibition, % at 20 µM. 0.25% of 360,000 active;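 active = inhibition at 20 µM, scaled per plate between control wells, above about 37%, limit read from the data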
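Assay system: isolated STEP enzyme. Buffer or medium: pH 6.0 Bis-Tris with DTT and Tween 20. Also added: fluorogenic phosphatase substrate OMFP at 25 µM final. Dosing: 20 µM, 1% DMSO. Timing: 20 min reaction, room temperature, in the dark. Measured by: fluorescence intensity, excitation 480 nm, emission 540 nm. Evaluation: normalized % inhibition.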
UBC9 SUMO inh: inhibitors of human SUMOylation (UBC9) | HTRF SUMOylation assay, SAE1/SAE2 + UBC9, in vitro | AID 2006 | 0.36% of 290,000 active | inhibition, % at 35 µM; in the data active = inhibition above about 50%, passing the limit was not always enough
Target sequence (P63279 whole entry, looked up): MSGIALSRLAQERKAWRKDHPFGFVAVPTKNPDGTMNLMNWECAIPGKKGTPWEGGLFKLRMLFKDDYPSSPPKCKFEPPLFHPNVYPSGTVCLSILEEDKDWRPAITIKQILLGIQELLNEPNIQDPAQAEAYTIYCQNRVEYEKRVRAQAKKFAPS
LMPTP block: LMPTP (human) inhibition | AID 651560 | 0.22% of 360,000 active | recombinant LMPTP-A, OMFP fluorogenic substrate, fluorescence intensity | P24666 | inhibition, % at 20 µM;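 active = compounds that cut the enzyme signal by at least half of the control window in the single-dose screen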
Target sequence (P24666 whole entry, looked up): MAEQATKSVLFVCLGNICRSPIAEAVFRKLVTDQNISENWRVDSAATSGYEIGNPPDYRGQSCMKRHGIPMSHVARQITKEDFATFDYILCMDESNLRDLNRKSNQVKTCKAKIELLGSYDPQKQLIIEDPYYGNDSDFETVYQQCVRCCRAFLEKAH
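Assay system: LMPTP-A phosphatase enzyme | Input: 0.625 nM enzyme | Also added: Fluorogenic phosphatase substrate OMFP at 400 µM final | Compound dosing: One test concentration per compound, 20 µM, with 3% DMSO overall | Schedule: 50 min enzyme reaction at room temperature, protected from light | Signal: Fluorescence intensity | Benchmarks: no-enzyme and uninhibited controls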
SUMO1 PPI mod: modulators of human SUMO1-mediated protein-protein interactions | AID 602429 | 0.33% of 360,000 active | inhibition, % at 20 µM | SUMO1 binding to a labelled peptide, TR-FRET, 1 h | P63165; in the data active = inhibition above about 37%
Target sequence (P63165 whole entry, looked up): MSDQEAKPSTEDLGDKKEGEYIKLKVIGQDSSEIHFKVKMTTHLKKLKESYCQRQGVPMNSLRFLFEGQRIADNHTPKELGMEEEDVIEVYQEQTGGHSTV
DNMT1 inh: blocks human DNA methyltransferase DNMT1 | P26358 | DNMT1 molecular beacon, Hinp1I cleavage, fluorescence | inhibition (reported as % activation of signal), % at 10 µM | 0.83% of 360,000 active; in the data active = inhibition above about 50%
Scp-1 inhibitor: inhibitors of human Scp-1 phosphatase; inhibition, % at 20 µM; Recombinant Scp1, phosphopeptide, malachite green phosphate absorbance; 0.88% of 340,000 active;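 active = inhibition above about 50% at 20 µM, limit read from the data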
Target sequence (Q9GZU7 76-261 limits assumed): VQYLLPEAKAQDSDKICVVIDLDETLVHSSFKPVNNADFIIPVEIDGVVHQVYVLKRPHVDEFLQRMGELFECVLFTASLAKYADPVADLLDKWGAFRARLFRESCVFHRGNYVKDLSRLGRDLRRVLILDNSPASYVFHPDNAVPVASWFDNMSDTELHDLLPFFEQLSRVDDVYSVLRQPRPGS
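assay system = SCP-1 phosphatase catalytic domain, residues 76-261 | buffer or medium = 50 mM Tris acetate pH 5.5, 0.005% Tween-20, 10 mM MgCl2 | incubation = enzyme reaction 45 min at room temperature, colour 5 min, stabilisation 30 min | signal = Phosphate-binding colour reagent, absorbance read at 630 nm | measure = % inhibition at 20 µM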
Scp-1 conf: Scp-1 (human) inhibition, single-dose confirmed; shares compounds with Scp-1 inhibitor; recombinant SCP-1 catalytic domain, phosphate release, malachite green absorbance; inhibition, % at 20 µM; 61% of 2,500 active
Scp-1 MG ctr: counter-screen for Scp-1 inhibitors: colorimetric interference; shares compounds with Scp-1 inhibitor; Colorimetric interference counterscreen, malachite green absorbance 630 nm; apparent inhibition (interference), % at 20 µM; 2,500 tested, under 10 active; AID 540313;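 also: compounds added after enzyme reaction finished so only phosphate colour detection is probed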
Scp-1 Tm shift: Scp-1 (human) binding by thermal shift. Recombinant SCP1, Sypro Orange thermal shift Tm. thermal shift relative to vanadate control, % at 40 µM. 25% of 1,500 active. shares compounds with Scp-1 inhibitor;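 active = substances whose mean melting-temperature shift, as a percentage of the reference inhibitor's shift, reaches about 5.3%, limit read from the data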
A number is an active result; i = inactive; nt = no result shown. Compounds with a hit are over-represented: about 1.9% of the library has one in this group of screens.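 The calls were made as follows, unless noted: active = inhibition of at least 30% at 20 µM; inactive = the rest.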

SMILES	STEP inh	UBC9 SUMO inh	LMPTP block	SUMO1 PPI mod	DNMT1 inh	Scp-1 inhibitor	Scp-1 conf	Scp-1 MG ctr	Scp-1 Tm shift
O=C(Nc1cccc2ncccc12)c1ccccc1Cl	i	i	i	i	i	98	i	i	nt
CC1=C(C(=O)Nc2ccccc2C)C(c2ccc(C)o2)n2c(s/c(=C/c3ccccc3)c2=O)=N1 (stereo not drawn)	i	i	i	i	i	i	nt	nt	nt
COc1ccc(C(O)c2nc(-c3ccc(F)c(Cl)c3)cs2)cc1 (stereo not drawn)	i	nt	i	i	i	nt	nt	nt	nt
C/C(CC(=O)NCc1ccco1)=N\NC(=O)Cc1ccccc1	i	i	i	i	i	i	nt	nt	nt
CCOc1ccc2oc(C(=O)NCc3ccccc3CN3CCCC3)c(C)c2c1	i	nt	i	i	i	i	nt	nt	nt
Cc1cc(C)n(CCNC(=O)c2ccc3c(c2)OCO3)n1	i	i	i	i	i	i	nt	nt	nt
CCN(CC)C(=O)c1ccccc1NC(=O)c1ccccc1C	i	i	i	i	i	i	nt	nt	nt
COC(=O)[C@H](C)NC(=O)Nc1cc(Cl)ccc1C	i	i	i	i	i	i	nt	nt	nt
O=C(CN1C(=O)CCSc2ccc(S(=O)(=O)N3CCOCC3)cc21)Nc1ccccc1Cl	i	i	i	i	i	61	46	i	i
O=C(c1cc(S(=O)(=O)N2CCOCC2)ccc1F)N(Cc1nnc(-c2ccccc2Cl)o1)C1CC1	i	nt	i	i	i	54.8	i	i	nt
C#CCn1c(=NC(=O)c2ccc(Br)s2)sc2cc(NC(C)=O)ccc21	i	i	i	i	i	54	70	i	i
CC(=O)c1ccc(NC(=O)CSc2ccsc2[N+](=O)[O-])cc1	i	i	i	i	i	72	64	i	7.1
O=C(O)c1ccc(-n2ncc3c2/C(=C\c2cccc([N+](=O)[O-])c2)CC3)cc1	i	nt	i	i	i	64	64	i	i
Cn1c(SCC(=O)c2ccc(O)c(O)c2)nnc1-c1cccs1	i	i	i	i	i	67	50	i	i
OCC1OC(Oc2cccc3ccccc23)C(O)C(O)C1O (stereo not drawn)	i	i	i	i	i	i	nt	nt	nt
NC(=O)CCC(NS(=O)(=O)c1ccc(Cl)cc1)C(=O)NCC1CCCCC1 (stereo not drawn)	i	i	i	i	i	i	nt	nt	nt
Nc1ccc(C(=O)Nc2ccc3c(O)cc(S(=O)(=O)O)cc3c2)cc1	i	nt	i	i	i	53	46	i	11
C[C@H]1COC2=C1C(=O)C(=O)c1c2ccc2c1CCCC2(C)C	i	i	i	i	i	i	nt	nt	nt
CC[N+]1(CC(O)COC2CC(C)CC(C)(C)C2)CCOCC1 (stereo not drawn)	i	i	i	i	i	105	91	i	i
O=C(c1cc2ncc(Br)cn2n1)N1CCN(C(=O)c2ccco2)CC1	i	i	i	i	i	56.2	42.7	i	i
CN(C)c1cc(N/N=C\c2ccccc2)nc(N(C)C)n1	i	nt	i	i	i	i	nt	nt	nt
N#CCC(=O)Nc1ccc(C(=O)OCC(=O)N2CCN(C(=O)c3ccco3)CC2)cc1	i	nt	i	i	i	90	64	i	i
NNc1nccc(Nc2ccccc2C(=O)O)n1	i	i	i	i	i	66	65	i	i
CC(C)(C)c1ccc(OCCNC(=S)Nc2ccccc2)cc1	i	i	i	i	i	57	i	i	nt
S=c1[nH]nc(COc2ccccc2)n1-c1ccc(Cl)cc1	i	nt	i	i	i	50.6	i	i	nt
SMILES	STEP inh	UBC9 SUMO inh	LMPTP block	SUMO1 PPI mod	DNMT1 inh	Scp-1 inhibitor	Scp-1 conf	Scp-1 MG ctr	Scp-1 Tm shift
Nc1cc(C(=O)OCC(=O)c2ccc(CC(=O)N3CCOCC3)s2)ccc1Cl	i	nt	i	i	i	54	39	i	6.2
Cc1nnc(SCC2=C(C(=O)O)N3C(=O)C(NC(=O)Cc4ccccc4)C3SC2)s1 (stereo not drawn)	i	nt	i	i	i	i	nt	nt	nt
O=C(CCn1c(=O)oc2cc(Cl)ccc21)Nc1ccc(N2CCOCC2)cc1	i	i	i	i	i	i	nt	nt	nt
COC(=O)c1ccc(C)c(NC(=O)CSc2sc3c(O)cc(=O)[nH]c3c2C#N)c1	i	i	i	i	i	68	53	i	12
CC1(C)CC(=O)C=C(NNC(=O)c2ccccc2)C1	i	i	i	i	i	i	nt	nt	nt
COC(=O)C1=CO[C@@H](O[C@@H]2O[C@H](CO)[C@@H](O)[C@H](O)[C@H]2O)C2C1CC(O)O[C@H]2C (stereo partly drawn)	i	nt	i	i	i	i	nt	nt	nt
N#Cc1c(N)c(C#N)c(-c2ccc(O)cc2)c2c1CCCC2	i	i	i	i	i	i	nt	nt	nt
O=C(OCc1cc(=O)n2ccsc2n1)c1ccccc1O	i	nt	i	i	i	53.0	i	i	nt
COc1ccccc1-n1nnnc1SCC(=O)Nc1ccc(C)c(N)c1	i	i	i	i	i	i	nt	nt	nt
Cc1cccc(/C=C(\C(=O)O)c2ccc(S(=O)(=O)N3CCCC3)s2)c1	i	nt	i	i	62	93	77	i	i
CCC(CC)C(=O)N(C)c1c(C)nc2c(OCc3ccc(Cl)cc3Cl)cccn12	i	nt	i	i	i	nt	nt	nt	nt
Cc1ccc(S(=O)(=O)NOCc2ccccc2)cc1	i	nt	i	i	i	i	nt	nt	nt
CC(C)CCN1CCN(Cc2nc(-c3ccc(F)cc3)cs2)CC1CCO (stereo not drawn)	i	i	i	i	i	i	nt	nt	nt
O=[N+]([O-])c1cc2c(c(CSc3nnnn3-c3ccc(O)cc3)c1)OCOC2	i	i	i	i	i	i	nt	nt	nt
Cc1ccc(Cl)cc1NC(=O)CSc1sc2c(O)cc(=O)[nH]c2c1C#N	i	i	i	i	i	56	62	i	16
CC(=O)Nc1ccc(C(=O)OCC(=O)N2CCN(C(=O)c3ccco3)CC2)cc1	i	nt	i	i	i	i	nt	nt	nt
CC1(C)ON=C(c2cccc(F)c2)NC1=O	i	nt	i	i	i	nt	nt	nt	nt
CC(C)C[C@H]1CNC(=O)C(=O)N1C[C@H](C)NC(=O)Cc1ccccc1	i	i	i	i	i	i	i	i	nt
Cc1ccc(NC(=O)CN2CCOCC2)cc1	i	i	i	i	i	i	nt	nt	nt
CCSc1nnc(NC(=O)CSc2sc3c(O)cc(=O)[nH]c3c2C#N)s1	i	i	62	i	77	77	49	i	13

Assay outcomes from PubChem BioAssay.
